Laboratory results published in ChEMBL document CHEMBL4616704, “Discovery of an Atropisomeric PI3Kβ Selective Inhibitor through Optimization of the Hinge Binding Motif” (ACS Med Chem Lett, 2020).
Several values for one entry are separate records, joined by “and”; a condition that tells them apart may be missing. Equal entries are not always repeated.

Legend:
[1] = molecular target: Phosphatidylinositol 4,5-bisphosphate 3-kinase catalytic subunit gamma isoform (Homo sapiens, UniProt P48736); assay: Inhibition of human full length p110gamma using PIP2 as substrate after 30 mins in presence of ATP at 2xKm concentration by TR-FRET assay
[2] = molecular target: PI3-kinase p110-alpha/p85-alpha (Homo sapiens, UniProt P42336); assay: Inhibition of human full length p110alpha/p85alpha using PIP2 as substrate after 30 mins in presence of ATP at 2xKm concentration by TR-FRET assay; type: protein-complex assay
Method in brief: (§1)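 Class I PI3K isoforms assayed in vitro for kinase inhibition with ATP at 2Km steady-state concentration; IC50 values averaged over at least 2 determinations.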

[3] = molecular target: PI3-kinase p110-delta/p85-alpha (Homo sapiens, UniProt O00329); assay: Inhibition of human p110delta catalytic subunit/p85alpha using PIP2 as substrate after 30 mins in presence of ATP at 2xKm concentration by TR-FRET assay; type: protein-complex assay; method in brief: as §1
[4] = Protein binding in rhesus monkey plasma at 1 mg/kg administered as iv infusion for 30 mins and measured after 24 hrs by ESI-LC/MS/MS analysis; type: ADME, organism-based, Macaca mulatta; details: read-out: PPB (converted)
[5] = Protein binding in cynomolgus monkey plasma at 1 mg/kg administered as iv infusion for 30 mins and measured after 24 hrs by ESI-LC/MS/MS analysis; type: ADME, organism-based, Macaca fascicularis; details: read-out: PPB (converted)
[6] = Volume of distribution at steady state in cynomolgus monkey at 1 mg/kg administered as iv infusion for 30 mins and measured after 24 hrs by ESI-LC/MS/MS analysis; type: ADME, organism-based, Macaca fascicularis; details: in vivo, read-out: Vdss
[7] = molecular target: T1, Phosphatidylinositol 4,5-bisphosphate 3-kinase catalytic subunit beta isoform (Homo sapiens, UniProt P42338); assay: Inhibition of PI3Kbeta in PTEN-deficient human LNCaP C4-2 cells assessed as reduction in AKT phosphorylation at Ser473 residue after 2 hrs by mesoscale assay; type: cell-based
Method in brief: (§2)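 Cellular readout: pAKT1 Ser473 normalized to total AKT1, expressed as units pAKT1 Ser473 per nanogram total AKT1; cells treated under serum-free conditions.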

[8] = Clearance in cynomolgus monkey at 1 mg/kg administered as iv infusion for 30 mins and measured after 24 hrs by ESI-LC/MS/MS analysis; type: ADME, organism-based, Macaca fascicularis; details: in vivo
[9] = molecular target: T1, Phosphatidylinositol 4,5-bisphosphate 3-kinase catalytic subunit beta isoform; assay: Inhibition of PI3Kbeta in PTEN-deficient human MDA-MB-415 cells assessed as reduction in AKT phosphorylation at Ser473 residue after 2 hrs by mesoscale assay; type: cell-based; method in brief: as §2
[10] = Oral bioavailability in Sprague-Dawley rat at 5 mg/kg dosed via gavage after 24 hrs by ESI-LC/MS/MS analysis; type: ADME, organism-based; details: in vivo
[11] = molecular target: Voltage-gated inwardly rectifying potassium channel KCNH2 (Homo sapiens, UniProt Q12809); assay: Inhibition of human ERG
Method in brief: (§3)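 Binding-assay format used to measure inhibition of major human CYP450 enzymes and hERG.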

[12] = Protein binding in Sprague-Dawley rat plasma at 1 mg/kg administered as iv infusion for 30 mins and measured after 24 hrs by ESI-LC/MS/MS analysis; type: ADME, organism-based; details: read-out: PPB (converted)
[13] = Genotoxicity in Salmonella typhimurium by Ames test; type: toxicity; details: salmonella enterica subsp. enterica serovar typhimurium
[14] = Apparent permeability across basolateral to apical side in human Caco2 cells at 10 uM after 1 to 2 hrs by LC/MS/MS analysis; type: ADME, cell-based; details: Caco-2
[15] = Volume of distribution at steady state in rhesus monkey at 1 mg/kg administered as iv infusion for 30 mins and measured after 24 hrs by ESI-LC/MS/MS analysis; type: ADME, organism-based, Macaca mulatta; details: in vivo, read-out: Vdss
[16] = molecular target: T1, Phosphatidylinositol 4,5-bisphosphate 3-kinase catalytic subunit beta isoform; assay: Inhibition of PI3Kbeta in PTEN-deficient human LNCAP cells assessed as reduction in AKT phosphorylation at Ser473 residue after 2 hrs by mesoscale assay; type: cell-based; method in brief: as §2
[17] = molecular target: T1, Phosphatidylinositol 4,5-bisphosphate 3-kinase catalytic subunit beta isoform; assay: Inhibition of PI3Kbeta in PTEN-deficient human ZR-75-1 cells assessed as reduction in AKT phosphorylation at Ser473 residue after 2 hrs by mesoscale assay; type: cell-based; method in brief: as §2
[18] = Oral bioavailability in cynomolgus monkey at 5 mg/kg dosed via gavage after 24 hrs by ESI-LC/MS/MS analysis; type: ADME, organism-based, Macaca fascicularis; details: in vivo
Cytochrome P450 3A4 = Cytochrome P450 3A4 (Homo sapiens, UniProt P08684); assay: Inhibition of human CYP3A4; type: ADME
[19] = Dissociation constant, acidic pKa of compound; type: physicochemical
[20] = molecular target: T1, Phosphatidylinositol 4,5-bisphosphate 3-kinase catalytic subunit beta isoform; assay: Inhibition of PI3Kbeta in PTEN-deficient human PC3 cells assessed as reduction in AKT phosphorylation at Ser473 residue after 2 hrs by mesoscale assay; type: cell-based, PC-3; method in brief: as §2
CYP450 = CYP450 (Homo sapiens, UniProt P04798+P05177+P05181+P08684+P10632+P10635+P11509+P11712+P13584+P20813+P20815+P20853+P24462+P24903+P33260+P33261+P51589+P78329+P98187+Q02928+Q08477+Q16678+Q16696+Q5TCH4+Q6VVX0+Q7Z449+Q8TAV3+Q96SQ9+Q9HB55); assay: Inhibition of human CYP450; type: ADME, protein assay; method in brief: as §3
[21] = Protein binding in Beagle dog plasma at 1 mg/kg administered as iv infusion for 30 mins and measured after 24 hrs by ESI-LC/MS/MS analysis; type: ADME, organism-based, Canis lupus familiaris; details: read-out: PPB (converted)
[22] = Clearance in human hepatocytes at 1 uM measured up to 250 mins by UHPLC-HRMS analysis; type: ADME, cell-based, Hepatocyte; details: 250 min, 1 µM
[23] = Apparent permeability across apical to basolateral side in human Caco2 cells at 10 uM after 1 to 2 hrs by LC/MS/MS analysis; type: ADME, cell-based; details: Caco-2
PI3K p110 beta/p85 alpha = PI3K p110 beta/p85 alpha (Homo sapiens, UniProt P42338); assay: Inhibition of recombinant human full-length N-terminal His6-tagged p110beta/human recombinant full-length untagged p85alpha expressed in baculovirus infected Sf21 insect cells using PIP2 as substrate after 30 mins in presence of ATP at 2xKm concentration by TR-FRET assay; method in brief: as §1

T1 sequence (P42338 whole entry, canonical isoform): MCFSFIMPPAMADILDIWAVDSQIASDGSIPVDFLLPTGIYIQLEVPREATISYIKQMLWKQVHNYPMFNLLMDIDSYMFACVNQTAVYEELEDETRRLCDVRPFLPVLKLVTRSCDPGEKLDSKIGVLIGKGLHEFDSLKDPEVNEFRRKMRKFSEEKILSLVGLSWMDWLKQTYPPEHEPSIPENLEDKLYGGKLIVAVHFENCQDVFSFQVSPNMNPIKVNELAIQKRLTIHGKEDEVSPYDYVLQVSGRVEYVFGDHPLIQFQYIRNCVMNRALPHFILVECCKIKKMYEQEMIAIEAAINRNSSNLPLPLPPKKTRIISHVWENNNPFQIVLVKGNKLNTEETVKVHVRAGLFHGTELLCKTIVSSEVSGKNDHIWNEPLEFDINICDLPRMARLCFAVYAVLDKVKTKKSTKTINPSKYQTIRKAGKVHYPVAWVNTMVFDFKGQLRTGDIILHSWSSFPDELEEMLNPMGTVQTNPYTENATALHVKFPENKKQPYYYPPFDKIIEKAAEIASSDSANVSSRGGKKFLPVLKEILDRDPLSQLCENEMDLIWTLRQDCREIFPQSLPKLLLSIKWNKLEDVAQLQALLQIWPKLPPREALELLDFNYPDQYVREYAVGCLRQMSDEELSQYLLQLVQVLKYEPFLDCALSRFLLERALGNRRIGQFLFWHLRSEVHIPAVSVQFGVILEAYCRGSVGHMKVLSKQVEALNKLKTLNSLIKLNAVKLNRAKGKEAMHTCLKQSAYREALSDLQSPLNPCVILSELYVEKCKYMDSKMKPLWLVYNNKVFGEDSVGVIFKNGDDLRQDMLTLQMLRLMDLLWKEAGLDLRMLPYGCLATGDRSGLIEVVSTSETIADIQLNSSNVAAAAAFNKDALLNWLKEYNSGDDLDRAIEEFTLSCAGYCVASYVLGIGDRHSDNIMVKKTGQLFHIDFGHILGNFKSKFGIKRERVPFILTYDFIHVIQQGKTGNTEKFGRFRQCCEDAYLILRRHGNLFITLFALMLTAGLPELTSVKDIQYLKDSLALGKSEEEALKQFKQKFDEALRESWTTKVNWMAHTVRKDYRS
Phosphatidylinositol 4,5-bisphosphate 3-kinase catalytic subunit gamma isoform, sequence (P48736 whole entry, canonical isoform): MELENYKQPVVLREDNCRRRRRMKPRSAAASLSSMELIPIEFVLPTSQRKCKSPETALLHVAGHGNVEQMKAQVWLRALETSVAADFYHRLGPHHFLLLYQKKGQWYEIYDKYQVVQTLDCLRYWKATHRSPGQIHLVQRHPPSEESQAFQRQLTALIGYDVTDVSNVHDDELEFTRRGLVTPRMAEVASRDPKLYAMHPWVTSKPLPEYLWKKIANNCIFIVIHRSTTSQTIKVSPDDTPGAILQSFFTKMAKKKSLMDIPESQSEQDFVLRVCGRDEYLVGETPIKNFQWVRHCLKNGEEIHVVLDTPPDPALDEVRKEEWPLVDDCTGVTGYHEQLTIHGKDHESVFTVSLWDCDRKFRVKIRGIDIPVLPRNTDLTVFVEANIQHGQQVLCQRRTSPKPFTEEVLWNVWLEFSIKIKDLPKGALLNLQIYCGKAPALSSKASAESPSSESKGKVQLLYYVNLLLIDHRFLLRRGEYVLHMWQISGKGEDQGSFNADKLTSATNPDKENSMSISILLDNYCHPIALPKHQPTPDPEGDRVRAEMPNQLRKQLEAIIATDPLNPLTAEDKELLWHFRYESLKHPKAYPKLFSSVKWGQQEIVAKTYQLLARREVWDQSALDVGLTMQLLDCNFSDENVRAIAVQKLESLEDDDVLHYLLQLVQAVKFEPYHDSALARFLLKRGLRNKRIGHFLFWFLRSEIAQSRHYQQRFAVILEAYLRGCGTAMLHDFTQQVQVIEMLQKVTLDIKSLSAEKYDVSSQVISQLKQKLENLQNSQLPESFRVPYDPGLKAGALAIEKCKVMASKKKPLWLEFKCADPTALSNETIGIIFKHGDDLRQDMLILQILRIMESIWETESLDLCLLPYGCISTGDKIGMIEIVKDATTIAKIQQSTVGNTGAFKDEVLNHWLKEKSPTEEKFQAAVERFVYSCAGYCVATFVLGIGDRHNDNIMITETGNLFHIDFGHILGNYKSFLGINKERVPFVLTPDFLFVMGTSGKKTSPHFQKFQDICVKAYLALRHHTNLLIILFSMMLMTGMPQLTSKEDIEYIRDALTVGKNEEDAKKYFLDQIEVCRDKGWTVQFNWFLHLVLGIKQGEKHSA
PI3-kinase p110-alpha/p85-alpha, sequence (P27986 whole entry, canonical isoform): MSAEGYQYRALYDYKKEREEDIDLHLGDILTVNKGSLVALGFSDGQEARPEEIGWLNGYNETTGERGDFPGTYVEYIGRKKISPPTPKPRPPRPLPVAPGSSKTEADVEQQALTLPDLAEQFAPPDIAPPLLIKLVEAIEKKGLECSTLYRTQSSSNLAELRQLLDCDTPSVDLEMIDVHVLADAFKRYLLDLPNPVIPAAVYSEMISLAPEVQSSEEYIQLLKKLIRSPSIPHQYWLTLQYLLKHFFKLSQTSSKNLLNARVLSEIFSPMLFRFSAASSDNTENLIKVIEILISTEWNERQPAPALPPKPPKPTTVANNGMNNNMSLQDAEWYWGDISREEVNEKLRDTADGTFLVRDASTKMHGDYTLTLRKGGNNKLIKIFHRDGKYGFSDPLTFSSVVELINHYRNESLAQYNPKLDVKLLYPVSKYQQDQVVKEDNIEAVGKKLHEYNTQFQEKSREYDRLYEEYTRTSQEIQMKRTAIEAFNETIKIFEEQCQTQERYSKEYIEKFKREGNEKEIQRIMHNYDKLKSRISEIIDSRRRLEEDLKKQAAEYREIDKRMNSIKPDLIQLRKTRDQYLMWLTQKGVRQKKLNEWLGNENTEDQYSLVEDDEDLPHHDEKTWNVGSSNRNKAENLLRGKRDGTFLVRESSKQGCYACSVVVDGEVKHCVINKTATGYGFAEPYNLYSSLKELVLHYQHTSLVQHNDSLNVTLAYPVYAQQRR
PI3-kinase p110-alpha/p85-alpha, sequence (P42336 whole entry, canonical isoform): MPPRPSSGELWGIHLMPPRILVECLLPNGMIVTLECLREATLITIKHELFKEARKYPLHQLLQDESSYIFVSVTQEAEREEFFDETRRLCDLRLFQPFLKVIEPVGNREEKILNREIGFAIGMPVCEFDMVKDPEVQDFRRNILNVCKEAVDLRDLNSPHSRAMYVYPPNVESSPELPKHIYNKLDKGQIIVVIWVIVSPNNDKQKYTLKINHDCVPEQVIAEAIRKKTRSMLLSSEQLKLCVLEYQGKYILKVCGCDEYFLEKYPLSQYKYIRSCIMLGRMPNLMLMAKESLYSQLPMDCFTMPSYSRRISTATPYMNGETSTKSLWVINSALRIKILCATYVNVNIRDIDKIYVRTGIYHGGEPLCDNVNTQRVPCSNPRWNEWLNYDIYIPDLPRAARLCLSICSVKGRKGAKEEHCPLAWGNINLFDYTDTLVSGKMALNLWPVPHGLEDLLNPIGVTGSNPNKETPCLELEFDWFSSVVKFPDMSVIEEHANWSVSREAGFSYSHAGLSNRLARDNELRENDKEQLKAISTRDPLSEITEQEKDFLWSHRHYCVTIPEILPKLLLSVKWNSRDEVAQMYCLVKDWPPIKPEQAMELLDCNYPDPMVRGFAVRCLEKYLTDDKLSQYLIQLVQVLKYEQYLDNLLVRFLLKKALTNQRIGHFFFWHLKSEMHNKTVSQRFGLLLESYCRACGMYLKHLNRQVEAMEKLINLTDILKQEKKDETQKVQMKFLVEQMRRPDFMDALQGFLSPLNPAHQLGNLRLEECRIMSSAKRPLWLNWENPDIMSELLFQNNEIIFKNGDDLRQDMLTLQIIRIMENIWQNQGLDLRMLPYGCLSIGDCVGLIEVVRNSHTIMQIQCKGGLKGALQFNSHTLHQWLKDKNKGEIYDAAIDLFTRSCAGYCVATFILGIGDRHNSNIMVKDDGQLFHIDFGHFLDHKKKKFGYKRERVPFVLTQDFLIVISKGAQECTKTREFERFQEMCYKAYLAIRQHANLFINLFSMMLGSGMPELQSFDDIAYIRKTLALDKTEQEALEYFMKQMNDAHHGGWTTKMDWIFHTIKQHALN
PI3-kinase p110-delta/p85-alpha, sequence (P27986 whole entry, the tested form may be a part): as the sequence (P27986 whole entry, canonical isoform) above
PI3-kinase p110-delta/p85-alpha, sequence (O00329 whole entry, the tested form may be a part): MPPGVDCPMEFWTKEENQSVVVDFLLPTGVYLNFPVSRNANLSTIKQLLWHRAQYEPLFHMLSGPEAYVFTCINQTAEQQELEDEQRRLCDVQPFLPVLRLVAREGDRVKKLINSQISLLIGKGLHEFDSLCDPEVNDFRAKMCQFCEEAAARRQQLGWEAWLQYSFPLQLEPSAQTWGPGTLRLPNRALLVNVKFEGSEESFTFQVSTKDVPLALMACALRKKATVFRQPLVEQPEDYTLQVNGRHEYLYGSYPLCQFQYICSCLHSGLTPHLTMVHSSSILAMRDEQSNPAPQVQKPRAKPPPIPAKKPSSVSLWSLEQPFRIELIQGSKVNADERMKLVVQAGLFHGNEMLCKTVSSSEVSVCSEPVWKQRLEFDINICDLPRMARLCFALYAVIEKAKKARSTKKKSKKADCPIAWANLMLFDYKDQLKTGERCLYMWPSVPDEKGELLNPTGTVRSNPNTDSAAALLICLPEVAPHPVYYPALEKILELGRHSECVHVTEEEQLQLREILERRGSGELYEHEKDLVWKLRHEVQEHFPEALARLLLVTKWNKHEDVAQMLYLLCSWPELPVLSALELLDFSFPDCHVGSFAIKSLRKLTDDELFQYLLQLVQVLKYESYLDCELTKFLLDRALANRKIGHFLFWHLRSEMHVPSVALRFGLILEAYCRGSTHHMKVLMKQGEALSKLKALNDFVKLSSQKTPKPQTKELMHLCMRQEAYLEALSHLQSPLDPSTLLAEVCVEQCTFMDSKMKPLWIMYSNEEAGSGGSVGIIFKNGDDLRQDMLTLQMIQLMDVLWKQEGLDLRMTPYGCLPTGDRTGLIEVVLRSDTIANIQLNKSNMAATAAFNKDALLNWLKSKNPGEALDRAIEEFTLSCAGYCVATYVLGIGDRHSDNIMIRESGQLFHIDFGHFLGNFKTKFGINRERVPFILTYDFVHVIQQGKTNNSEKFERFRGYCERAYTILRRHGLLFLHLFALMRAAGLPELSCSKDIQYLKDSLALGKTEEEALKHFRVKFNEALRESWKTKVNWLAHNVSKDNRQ

Row | SMILES | IC50 [1] [µM] | IC50 [2] [µM] | IC50 [3] | further results
1 | Cc1cc(C(C)Nc2ccccc2)c2nc(N3CCOCC3)cc(=O)n2c1 (stereo unspecified) | > 10 | 7.6 | 0.5 µM | 
2 | Cc1nc2c(-c3nnc[nH]3)cc(-c3ccnc(N)c3F)cc2n1-c1ccnc2c(F)ccc(F)c12 |  |  |  | fraction unbound at 24 h [4]: 0.07; fraction unbound at 24 h [5]: 0.06; Vd [6]: 0.5 L/kg; EC50 [7]: 0.015 µM; clearance [8]: 2.17 mL/min/kg; EC50 [9]: 0.012 µM; bioavailability [10]: 60%; IC50 [11]: > 25 µM; fraction unbound at 24 h [12]: 0.19; Activity [13]: Non-Toxic; Papp B→A at 10 µM [14]: 31 ×10⁻⁶ cm/s; Vd [15]: 0.6 L/kg; EC50 [16]: 0.053 µM; EC50 [17]: 0.006 µM; bioavailability [18]: 64%; IC50 (Cytochrome P450 3A4): > 25 µM; pKa [19]: 4.8; EC50 [20]: 0.009 µM; IC50 (CYP450): > 25 µM; fraction unbound at 24 h [21]: 0.08
3 | Cc1nc2c(-c3nnc[nH]3)cc(-c3ccnc(C(F)F)c3)cc2n1-c1ccnc2c(F)ccc(F)c12 | 9.42 | 0.68 | 0.402 µM | 
4 | Cc1nc2c(-c3nnc[nH]3)cc(-c3c(F)cnc(N)c3F)cc2n1-c1ccnc2c(F)ccc(F)c12 | > 10 | 2.52 | 1.66 µM | 
5 | Cc1nc2c(-c3nnc[nH]3)cc(-c3ccncc3)cc2n1-c1ccnc2c(F)ccc(F)c12 | > 10 |  |  | CLH [22]: 4 mL/min/kg and 10.2 mL/min/kg; IC50 (Cytochrome P450 3A4): 1 µM; pKa [19]: 5.3
6 | Clc1cccc2c(-n3cnc4c(-c5ncn[nH]5)cc(-c5ccncc5)cc43)ccnc12 | 5.3 | 0.35 | 0.1 µM | 
7 | CNc1nccc(-c2cc(-c3nnc[nH]3)c3nc(C)n(-c4ccnc5c(F)ccc(F)c45)c3c2)c1F | > 10 | > 10 | > 10 µM | 
8 | Cc1cc(-c2cc(-c3nnc[nH]3)c3nc(C)n(-c4ccnc5c(F)ccc(F)c45)c3c2)ccn1 | > 10 |  | 0.3 µM and 0.122 µM and 1.11 µM | IC50 (Cytochrome P450 3A4): 19 µM; pKa [19]: 5.9
9 | Cc1nccc(-c2cc(-c3nnc[nH]3)c3nc(C)n(-c4ccnc5c(F)ccc(F)c45)c3c2)n1 | 2.72 | 0.055 | 0.035 µM | 
10 | Cc1nc2c(-c3nnc[nH]3)cc(-c3ccnc(N)c3)cc2n1-c1ccnc2c(F)ccc(F)c12 | > 10 |  |  | Papp B→A at 10 µM [14]: 18 ×10⁻⁶ cm/s; IC50 (Cytochrome P450 3A4): > 25 µM; pKa [19]: 6.1; Papp A→B at 10 µM [23]: 1.7 ×10⁻⁶ cm/s
11 | Cc1cc(-c2cc(-c3nnc[nH]3)c3nc(C)n(-c4ccnc5c(F)ccc(F)c45)c3c2)ncn1 | > 10 | 1.27 | 1.14 µM | 
12 | Cc1nc2c(-c3nnc[nH]3)cc(-c3ccnc(N)c3Cl)cc2n1-c1ccnc2c(F)ccc(F)c12 | > 10 | 0.89 | 0.297 µM | 
13 | Cc1c(-c2cc(-c3nnc[nH]3)c3nc(C)n(-c4ccnc5c(F)ccc(F)c45)c3c2)ccnc1N | > 10 | > 10 | > 10 µM | IC50 (PI3K p110 beta/p85 alpha): 2.86 µM
14 | Cc1nc2c(-c3nnc[nH]3)cc(-c3ccnc(Cl)c3)cc2n1-c1ccnc2c(F)ccc(F)c12 | 6.27 | 0.075 | 0.052 µM | 
15 | Clc1cccc2c(-n3cnc4c(-c5nnc[nH]5)cc(N5CCOCC5)cc43)ccnc12 | 0.35 | 0.06 | 0.012 µM | 
16 | Cc1cc(-c2cc(-c3nnc[nH]3)c3nc(C)n(-c4ccnc5c(F)ccc(F)c45)c3c2)cc(N)n1 | > 10 | 6.84 | 2.59 µM | 
17 | Cc1nc2c(-c3nnc[nH]3)cc(-c3cc(N)ncc3F)cc2n1-c1ccnc2c(F)ccc(F)c12 | > 10 | 1.5 | 0.302 µM | 
18 | C[C@@H](Nc1cc(F)cc(F)c1)c1cc(C(=O)N(C)C)cc2c(=O)cc(N3CCOCC3)oc12 [AZD-8186] | 6 | 0.45 | 0.036 µM | 
